In article PMC2193282 (The Journal of Experimental Medicine, 2000):

System: epidermal Langerhans cells
Test: Langerhans cell migration assay
Assay type: in vivo, BALB/c mice
Conditions: 24 h after topical application of 0.5% DNFB on ear (Fig. 5 A)
Method in brief: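 Ears were harvested 24 h later. Epidermal sheets were separated (0.5 M ammonium thiocyanate, 20 min, 37°C), acetone-fixed and stained with FITC anti-IA mAb 2G9. IA+ cells were counted at ×400 in 10 fields/sample; 5–15 mice/group.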

With `O=[N+]([O-])c1ccc(F)c([N+](=O)[O-])c1` [DNFB, dinitrofluorobenzene] the “reduction of epidermal Langerhans cell density” value was about 35%.
